{"data": "Results collected from several papers", "RIOK3": "Serine/threonine-protein kinase RIO3 (RIOK3, Homo sapiens, UniProt O14730)", "ACSL4": "Long-chain-fatty-acid--CoA ligase 4 (ACSL4, Homo sapiens, UniProt O60488)", "note": "Lines come from different studies, so protocols differ."}
{"SMILES": "C1=C/COCc2cc(ccc2OCCN2CCCC2)Nc2nccc(n2)-c2cccc(c2)COC/1", "target": "Death-associated protein kinase 1 (DAPK1, Homo sapiens, UniProt P53355)", "read-out": "binding", "tested at": "0.1 µM", "endpoint": "remaining binding", "result": "64%"}
{"SMILES": "C#Cc1cc(-c2cc(Nc3nc(N[C@@H](C)c4ccc(F)cn4)ncc3Cl)n[nH]2)ccc1C=O", "target": "Serine/threonine-protein kinase 33 (STK33, Homo sapiens, UniProt Q9BYT3)", "read-out": "enzyme activity", "mode": "inhibitor", "tested at": "0.2 µM", "endpoint": "inhibition", "result": "7.93%"}
{"SMILES": "Cc1cc(F)cc2c(CCC(=O)N[C@@H]3C(=O)NC[C@H]3O)c(-c3ccc(F)cc3)[nH]c12", "target": "3',5'-cyclic-AMP phosphodiesterase 4D (PDE4D, Homo sapiens, UniProt Q08499)", "read-out": "enzyme activity", "mode": "inhibitor", "tested at": "10 µM", "endpoint": "inhibition", "result": "17%"}
{"SMILES": "CNS(=O)(=O)c1ccc(Nc2ncc(C(F)(F)F)c(N3CCC[C@](C)(O)C3)n2)c(C)c1", "target": "RIOK3", "read-out": "binding", "method": "competition with immobilised ligand", "tested at": "1 µM", "endpoint": "remaining binding", "result": "99%"}
{"SMILES": "O=C(/C=C/c1ccc(O)c(O)c1)O[C@H](Cc1ccc(O)c(O)c1)C(=O)O", "target": "Peroxiredoxin-1 (PRDX1, Homo sapiens, UniProt Q06830)", "read-out": "thermal stability", "method": "DSF", "tested at": "800 µM", "endpoint": "ΔTm", "result": "9.31 °C"}
{"SMILES": "CN1CCc2c(c3ccccc3n2Cc2ccc(C(=O)NO)cc2)C1", "target": "Protein deacetylase HDAC6 (HDAC6, Homo sapiens, UniProt Q9UBN7)", "read-out": "enzyme activity", "mode": "inhibitor", "method": "fluorescence", "tested at": "0.5 µM", "endpoint": "inhibition", "result": "94.8%"}
{"SMILES": "C[C@]1(O)CCCN(c2nc(Nc3ccc(S(=O)(=O)N[C@H]4CC[C@H](CN5CCN(c6ccc(C7CCC(=O)NC7=O)cc6F)CC5)CC4)cc3F)ncc2C(F)(F)F)C1 (stereo partly shown)", "target": "RIOK3", "read-out": "binding", "method": "competition with immobilised ligand", "tested at": "1 µM", "endpoint": "remaining binding", "result": "100%"}
{"SMILES": "COC(=O)/C=C/c1ccc(OCCN(C)C(=O)c2ccccc2)cc1", "target": "ACSL4", "read-out": "thermal stability", "method": "DSF", "tested at": "5 µM", "endpoint": "ΔTm", "result": "5.3 °C"}
{"SMILES": "Cc1cc(S(=O)(=O)N[C@H]2CC[C@H](CN3CCN(c4ccc(C5CCC(=O)NC5=O)cc4F)CC3)CC2)ccc1Nc1ncc(C(F)(F)F)c(N2CCC[C@](C)(O)C2)n1 (stereo partly shown)", "target": "Cyclin-dependent kinase 7 (CDK7, Homo sapiens, UniProt P50613)", "read-out": "binding", "method": "competition with immobilised ligand", "tested at": "1 µM", "endpoint": "remaining binding", "result": "55%"}
{"SMILES": "O=C1NC(=O)C(Cc2ccc(N3CCN(c4ccccn4)CC3)cc2)S1 (stereo not shown)", "target": "ACSL4", "read-out": "enzyme activity", "mode": "inhibitor", "tested at": "10 µM", "endpoint": "inhibition", "result": "42%"}
{"SMILES": "C[C@]1(O)CCCN(c2nc(Nc3ccc(S(=O)(=O)N[C@H]4CC[C@H](CN5CCN(c6ccc(C7CCC(=O)NC7=O)cc6F)CC5)CC4)cc3Cl)ncc2C(F)(F)F)C1 (stereo partly shown)", "target": "RIOK3", "read-out": "binding", "method": "competition with immobilised ligand", "tested at": "1 µM", "endpoint": "remaining binding", "result": "52%"}
{"SMILES": "CCCCC(=O)Nc1ccc(-c2ccc3ncn(CCC)c(=O)c3c2)cn1", "target": "Serine/threonine-protein kinase MAK (MAK, Homo sapiens, UniProt P20794)", "read-out": "binding", "method": "competition with immobilised ligand", "tested at": "0.5 µM", "endpoint": "remaining binding", "result": "71%"}
{"SMILES": "CCN1/C(=C/C(C)=O)Sc2ccc(F)cc21", "target": "Prostaglandin E2 receptor EP4 subtype (PTGER4, Homo sapiens, UniProt P35408)", "read-out": "ligand displacement", "method": "radioligand", "tested at": "10 µM", "endpoint": "inhibition", "result": "4.39%"}
